Data on 1 compound can be found in ChEMBL document CHEMBL4321829, “Chagas Disease Drug Discovery: Multiparametric Lead Optimization against Trypanosoma cruzi in Acylaminobenzothiazole Series” (J Med Chem, 2019).

Data set [1] is described as follows: Ratio of drug level in blood to plasma in human at 1 uM after 1 hr by LC-MS/MS analysis. It is filed as ADME, cell-free. A digest of the protocol: (§1)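 Compound at a final 1 μM was mixed into prewarmed mouse or human whole blood at 37 °C. At 0 and 60 min, blood aliquots were lysed with water and matrix-matched with plasma. Samples were precipitated with IS-containing buffer and analysed by LC-MS/MS. The blood/plasma ratio was taken from compound:IS peak-area ratios.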

The nature of data set [2]: AUC in C57BL/6 mouse assessed as 5-Fluoro-6-(trifluoromethyl)benzothiazol-2-amine level at 50 mg/kg, po adminstered via gavage as suspension after 15 mins to 24 hrs by LC-MS/MS analysis. Type of data set: ADME, organism-based. Conditions: in vivo. Details: dose 50 mg/kg, time upper 24 hr, time lower 0.25 hr, route oral. A digest of the protocol:
(§2)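 Female C57BL/6 mice (n=3) were gavaged with 50 mg/kg parent compound as a 1% methylcellulose suspension. Whole blood was sampled at 15, 30, 45 min and 1, 2, 4, 8 and 24 h, diluted 1/2 with water and frozen.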

A short description of data set [3]: Cmax in C57BL/6 mouse at 50 mg/kg, po after 15 mins to 24 hrs by LC-MS/MS analysis. It is filed as ADME, organism-based. Also on record: dose 50 mg/kg, route oral. Conditions: in vivo.
The nature of data set [4]: Protein binding in mouse plasma at 2 uM after 4 hrs by LC-MS/MS analysis. Type of data set: ADME, cell-free. In a few lines: (§3)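 Equilibrium dialysis was run in RED inserts with mouse or human plasma at a final concentration of 2 μM, in triplicate. The receiver side held PBS at pH 7.4. Plates were incubated for 4 h at 37 °C at about 150 rpm. Samples were matrix-matched, protein-precipitated and analysed by LC-MS/MS. %PPB = 100 − (buffer/plasma × 100).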

Data set [5] is described as follows: Half life in CD-1 mouse at 5 mg/kg, iv after 5 mins to 24 hrs by LC-MS/MS analysis. Type of data set: ADME, organism-based. The conditions noted are these: in vivo. In a few lines:
(§4)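 Male CD-1 mice (n=3) received a 5 mg/kg i.v. bolus in 5% DMSO/20% encapsine in saline. Blood was drawn at 5, 15, 30 min and 1, 2, 4, 8 and 24 h, diluted 1/2 with water and frozen.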

Data set [6] in a line: Efflux ratio of apparent permeability across […] in MDCK-MDR1 cells at 3 uM after 60 mins by LC-MS/MS analysis. Type of data set: ADME, cell-based, Canis lupus familiaris. Conditions: dog, mdck-mdr1, 1 h. In a few lines: (§5)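 Papp was measured in MDR1-MDCK monolayers in HBSS at pH 7.4 (n=2), at 3 μM for 60 min. Transport was measured AB and BA, with and without the P-gp inhibitor GF120918. Monolayers were checked by TEER and Lucifer yellow. Analytes were measured by LC-MS/MS as analyte/IS area ratios. Amprenavir, prazosin and propranolol served as references.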

In data set [7] the test system is Trypanosoma cruzi. The experiment in a line: Antitrypanosomal activity against tdTomato red expressing Trypanosoma cruzi CL trypomastigotes infected in C57BL/6 mouse at 50 mg/kg administered for 2 days and measured after 4 to 6 days post infection. It is filed as functional, organism-based. In a few lines: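 Baseline footpad fluorescence was imaged on day 2. A single 50 mg/kg dose in 1% carboxymethyl cellulose/0.1% Tween 80 was then given. Imaging was repeated at day 4 or 6. IVA was calculated from the treated versus untreated fluorescence change. Controls were 50 mg/kg benznidazole and untreated mice.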

Data set [8] is described as follows: Tmax in C57BL/6 mouse at 50 mg/kg, po after 15 mins to 24 hrs by LC-MS/MS analysis. It is filed as ADME, organism-based. Conditions: in vivo.
Data set [9] is described as follows: Protein binding in human plasma at 2 uM after 4 hrs by LC-MS/MS analysis. It is filed as ADME, cell-free. In a few lines: as §3
In data set [10] the test system is Trypanosoma cruzi. The experiment in a line: Antitrypanosomal activity against Trypanosoma cruzi Tulahuen trypomastigotes beta-galactosidase infected in rat H9c2 cells measured after 72 hrs by DRAQ5 DNA dye based confocal microscopic analysis. It is filed as functional, organism-based. The conditions noted are these: H9c2, 72 h.
Data set [11] in a line: Intrinsic clearance in human liver microsomes at 0.5 uM in presence of NADPH measured up to 45 mins by UPLC/MS/MS analysis. It is filed as ADME, Microsome. Conditions: 0.75 h. In a few lines:
(§6)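 Compound at 0.5 μM was incubated with male CD1 mouse or human liver microsomes (0.5 mg/mL in 50 mM potassium phosphate, pH 7.4). The reaction was started with excess NADPH. Samples were taken at 0 and serial times up to 45 min, quenched in acetonitrile with internal standard and analysed by UPLC/MS/MS. Clint (mL/min/g tissue) was derived from t1/2 of parent remaining. Midazolam was the positive control.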

Data set [12] is described as follows: Volume of drug distribution at steady state in CD-1 mouse at 5 mg/kg, iv after 5 mins to 24 hrs by LC-MS/MS analysis. It is filed as ADME, organism-based. Conditions: in vivo, read-out: Vdss. In a few lines: as §4
Data set [13] in a line: Apparent permeability in MDCK-MDR1 cells at 3 uM after 60 mins by LC-MS/MS analysis. It is filed as ADME, cell-based, Canis lupus familiaris. The conditions noted are these: dog. A digest of the protocol: as §5
Data set [14] in a line: Clearance in CD-1 mouse at 5 mg/kg, iv after 5 mins to 24 hrs by LC-MS/MS analysis. It is filed as ADME, organism-based. Conditions: in vivo. In a few lines: as §4
The subject of data set [15] is H9c2. Put plainly: Cytotoxicity against rat H9c2 cells assessed as reduction in cell viability. It is filed as cell-based.
The nature of data set [16]: Intrinsic clearance in CD-1 mouse liver microsomes at 0.5 uM in presence of NADPH measured up to 45 mins by UPLC/MS/MS analysis. It is filed as ADME, Microsome. The conditions noted are these: 0.75 h. In a few lines: as §6
For orientation: Microsomes from liver hold many membrane-bound enzymes, among them those of drug oxidation.

A short description of data set [17]: Kinetic solubility of compound by charged aerosol detection method. Conditions: read-out: Kinetic_solubility. Type of data set: physicochemical.
A short description of data set [18]: AUCt in C57BL/6 mouse at 50 mg/kg, po after 15 mins to 24 hrs by LC-MS/MS analysis. Type of data set: ADME, organism-based. Also on record: dose 50 mg/kg, time upper 24 hr, time lower 0.25 hr, route oral. The conditions noted are these: in vivo.
Data set [19] is described as follows: Selectivity index, ratio of IC50 for rat H9c2 cells to IC50 for antitrypanosomal activity against Trypanosoma cruzi Tulahuen trypomastigotes beta-galactosidase infected in rat H9c2 cells. It is filed as toxicity, cell-based. The conditions noted are these: read-out: Ratio IC50.
Data set [20] can be described thus: Ratio of drug level in blood to plasma in mouse at 1 uM after 1 hr by LC-MS/MS analysis. Type of data set: ADME, cell-free. In a few lines: as §1
Data set [21] is described as follows: Solubility of compound in FASSIF at 1 mg incubated for 4 hrs by HPLC-UV analysis. It is filed as physicochemical. In a few lines:
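1 mg of solid compound was shaken in 1 mL FaSSIF at pH 6.5, at 900 rpm for 4 h at room temperature. The suspension was filtered and the supernatant quantified by HPLC-UV against a single-point DMSO standard. The dynamic range was 1–1000 μg/mL.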

Data set [22] is described as follows: Cmax in C57BL/6 mouse assessed as 5-Fluoro-6-(trifluoromethyl)benzothiazol-2-amine level at 50 mg/kg, po adminstered via gavage as suspension after 15 mins to 24 hrs by LC-MS/MS analysis. Type of data set: ADME, organism-based. The conditions noted are these: in vivo. Also on record: dose 50 mg/kg, route oral. In a few lines:
as §2

In brackets after ≈: the same amount, converted by molar mass. Activity calls are given as the source filed them. No cut-off for these calls is given here.

Turning to `O=C(Nc1nc2cc(F)c(C(F)(F)F)cc2s1)C1CC1`, the blood plasma ratio at 1 h, 1 µM was 0.8 in [1] and 1.2 in data set [20]. The AUC in data set [2] was 10065.32 ng·h/mL. The Cmax in [3] is 3390 ng/mL; in data set [22], 634 ng/mL. The PPB entry in data set [4] and in data set [9] was “Active” each time. Also, the half-life in data set [5] is 0.97 h. For the same compound, the Ratio in [6] is recorded as 1.5. Also, the outcome in data set [7] was Active. In [8], the Tmax is 1.33 h. Further, the results for the IC50 in [10] and in data set [15] were 79 nM and over 50000 nM, respectively. In addition, the CLH in [11] stood at 0.41 mL/min/g; in data set [16], 5.26 mL/min/g. In [12], the Vd was 5.73 L/kg. The Papp at 1 h, 3 µM in data set [13] amounted to 17.4 ×10⁻⁶ cm/s. This compound also registered a clearance in data set [14] of 58.3 mL/min/kg. Further, the solubility kinetic in data set [17] amounted to 36 µM (≈ 11 µg/mL). The AUC(0-t) in data set [18] is 31600 ng·h/mL. Moreover, the selectivity ratio in [19] is over 630. Moreover, the solubility at 4 h in data set [21] was found to be 51 µg/mL (≈ 168 µM).

Usually AUC stands for concentration integrated over time. For orientation: Cmax means the peak of the concentration-time curve. As usually defined, the half-life is the time in which the quantity being followed falls by half. Usually Tmax stands for the time at which the peak concentration occurs. As usually defined, the IC50 is the concentration at which inhibition is half-maximal. As a reminder, the Papp is a coefficient for how fast a substance crosses the barrier. As usually defined, the clearance is the volume of plasma or blood freed of the substance per unit of time. A higher clearance goes with a high capacity for elimination. For orientation: AUC(0-t) means exposure summed from dosing to a finite time, without extrapolation to infinity. A lower AUC(0-t) goes with low exposure. By solubility is commonly meant the dissolved amount per volume that the medium holds. Low readings indicate little dissolved substance, high ones much dissolved substance.
